From ChEMBL document CHEMBL1795305, “Sorafenib derivatives induce apoptosis through inhibition of STAT3 independent of Raf” (Eur J Med Chem, 2011)
Active and inactive are the calls of the source. The rule behind the calls is not given here.

Tests used:
[1] = Cytotoxicity against human PLC/PRF/5 cells assessed as growth inhibition; type: functional, cell-based
[2] = target: Signal transducer and activator of transcription 3 (Homo sapiens) (UniProt P40763); test: Inhibition of STAT3-mediated survivin expression in human PLC/PRF/5 cells at 5 to 10 uM after 24 hrs by Western blot analysis; type: cell-based
Outline: (§1)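 PLC5 cells in FBS-containing medium treated 24 h at 5 and 10 µM; whole-cell lysates immunoblotted for phospho-STAT3, total STAT3, cyclin D1 and survivin.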

[3] = target: Signal transducer and activator of transcription 3 (Homo sapiens) (UniProt P40763); test: Inhibition of STAT3-mediated cyclin D1 protein expression in human PLC/PRF/5 cells at 5 to 10 uM after 24 hrs by Western blot analysis; type: cell-based; outline: as §1
[4] = target: RAF proto-oncogene serine/threonine-protein kinase (Homo sapiens) (UniProt P04049); test: Inhibition of raf kinase in human PLC/PRF/5 cell lysate at 10 uM after 24 hrs
PLC-PRF-5 [5] = test: Induction of apoptosis in human PLC/PRF/5 at 5 to 10 uM by flow cytometry; type: functional
Outline: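 PLC5 cells treated 24 h at 5 and 10 µM; trypsinized, washed in PBS, stained with propidium iodide 30 min at 37 °C in the dark; apoptotic fraction read as sub-G1 population by flow cytometry; triplicate experiments.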

PLC-PRF-5 [6] = test: Induction of apoptosis in human PLC/PRF/5 cells assessed as DNA fragmentation at 5 to 10 uM by ELISA; type: functional, cell-based
Outline: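 PLC5 cells treated 24 h at 5 and 10 µM in culture; cell death quantified as DNA fragmentation by ELISA kit following manufacturer's standard protocol.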

[7] = target: Signal transducer and activator of transcription 3 (Homo sapiens) (UniProt P40763); test: Inhibition of IL6-induced STAT3 phosphorylation in human PLC/PRF/5 cells at 10 uM after 24 hrs by ELISA; type: cell-based
Outline: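 PLC5 cells pre-treated with IL-6 1 ng/mL, then exposed to compound at 10 µM for 24 h; lysates incubated on antibody-coated plate capturing phospho- and non-phospho-STAT3; phospho-STAT3 detected by absorbance at 450 nm; mean ± SD, N = 3.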

[8] = target: RAF proto-oncogene serine/threonine-protein kinase (Homo sapiens) (UniProt P04049); details: 5 uM

Signal transducer and activator of transcription 3 (Homo sapiens), sequence (P40763 whole entry): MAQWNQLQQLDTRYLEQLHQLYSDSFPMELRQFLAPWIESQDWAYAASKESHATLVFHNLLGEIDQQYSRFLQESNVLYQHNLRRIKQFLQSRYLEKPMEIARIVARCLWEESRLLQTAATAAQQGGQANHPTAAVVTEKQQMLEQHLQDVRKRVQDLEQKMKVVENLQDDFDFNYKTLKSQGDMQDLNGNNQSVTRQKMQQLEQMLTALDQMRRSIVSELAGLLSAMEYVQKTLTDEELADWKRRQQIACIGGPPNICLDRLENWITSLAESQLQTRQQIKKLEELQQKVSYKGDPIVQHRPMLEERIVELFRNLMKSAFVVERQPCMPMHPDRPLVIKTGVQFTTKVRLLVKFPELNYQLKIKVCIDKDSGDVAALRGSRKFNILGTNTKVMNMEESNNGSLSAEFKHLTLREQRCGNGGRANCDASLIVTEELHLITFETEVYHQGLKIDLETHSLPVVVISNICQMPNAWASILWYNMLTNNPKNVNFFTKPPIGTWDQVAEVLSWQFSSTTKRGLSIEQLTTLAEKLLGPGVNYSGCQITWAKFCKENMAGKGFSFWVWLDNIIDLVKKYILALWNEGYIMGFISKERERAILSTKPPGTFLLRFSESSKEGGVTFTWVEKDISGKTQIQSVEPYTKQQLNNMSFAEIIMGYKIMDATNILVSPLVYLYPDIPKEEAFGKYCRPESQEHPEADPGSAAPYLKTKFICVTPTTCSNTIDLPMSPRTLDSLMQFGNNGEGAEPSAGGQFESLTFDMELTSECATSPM

For O=C(Nc1ccc(Oc2ccnc3c([N+](=O)[O-])cccc23)cc1)c1cc(C(F)(F)F)cc(C(F)(F)F)c1, the IC50 ([1]; Homo sapiens, PLC-PRF-5) was greater than 40 µM.
CNC(=O)c1cc(Oc2ccc(NS(=O)(=O)c3ccc(F)cc3)cc2)ccn1 gave an IC50 ([1]; Homo sapiens, PLC-PRF-5) greater than 40 µM.
Compound CC(=O)Nc1cccc2c(Oc3ccc(NC(=O)c4cc(C(F)(F)F)cc(C(F)(F)F)c4)c(C)c3)ccnc12 has an IC50 ([1]; Homo sapiens, PLC-PRF-5) greater than 40 µM.
With Nc1cccc2c(Oc3cccc(NC(=O)c4cc(C(F)(F)F)cc(C(F)(F)F)c4)c3)ccnc12 the IC50 ([1]; Homo sapiens, PLC-PRF-5) was 19 µM.
CC(=O)Nc1cccc2c(Oc3cccc(NC(=O)c4cc(C(F)(F)F)cc(C(F)(F)F)c4)c3)ccnc12 gave an IC50 ([1]; Homo sapiens, PLC-PRF-5) of 10.8 µM.
For O=[N+]([O-])c1cc(C(F)(F)F)ccc1S(=O)(=O)Nc1ccc(Oc2ccnc3c([N+](=O)[O-])cccc23)cc1, the IC50 ([1]; Homo sapiens, PLC-PRF-5) was greater than 40 µM.
O=[N+]([O-])c1cccc2c(Oc3ccc(NS(=O)(=O)c4ccc(C(F)(F)F)cc4Br)cc3)ccnc12 showed an IC50 ([1]; Homo sapiens, PLC-PRF-5) greater than 40 µM.
With O=S(=O)(Nc1ccc(Oc2ccnc3ccccc23)cc1)c1ccc(C(F)(F)F)cc1Br the IC50 ([1]; Homo sapiens, PLC-PRF-5) was greater than 40 µM.
Work on O=C(Nc1ccc(Oc2ccnc3ccccc23)cc1)c1cc(C(F)(F)F)cc(C(F)(F)F)c1 yielded an IC50 ([1]; Homo sapiens, PLC-PRF-5) of 16 µM.
CNC(=O)c1cc(Oc2ccc(NC(=O)c3ccc(C(F)(F)F)cc3)cc2)ccn1 gave an IC50 ([1]; Homo sapiens, PLC-PRF-5) greater than 40 µM.
In the case of O=[N+]([O-])c1cc(C(F)(F)F)ccc1S(=O)(=O)Nc1ccc(Oc2ccnc3ccccc23)cc1, the IC50 ([1]; Homo sapiens, PLC-PRF-5) is reported as greater than 40 µM, the inhibition [2] is reported as “inactive” and the inhibition [3] is reported as “inactive”.
Work on Cc1cc(Oc2ccnc3c([N+](=O)[O-])cccc23)ccc1NC(=O)c1cc(C(F)(F)F)cc(C(F)(F)F)c1 yielded an IC50 ([1]; Homo sapiens, PLC-PRF-5) greater than 40 µM.
In the case of Cc1cc(Oc2ccnc3c(N)cccc23)ccc1NC(=O)c1cc(C(F)(F)F)cc(C(F)(F)F)c1, the IC50 ([1]; Homo sapiens, PLC-PRF-5) is reported as 25.4 µM.
With CNC(=O)c1cc(Oc2ccc(NS(=O)(=O)c3ccc4ccccc4c3)cc2)ccn1 the IC50 ([1]; Homo sapiens, PLC-PRF-5) was greater than 40 µM.
CNC(=O)c1cc(Oc2ccc(NS(=O)(=O)c3ccccc3)cc2)ccn1 showed an IC50 ([1]; Homo sapiens, PLC-PRF-5) greater than 40 µM.
CNC(=O)c1cc(Oc2ccc(NC(=O)c3cc(C(F)(F)F)ccc3F)cc2)ccn1 showed an IC50 ([1]; Homo sapiens, PLC-PRF-5) greater than 40 µM.
In the case of CNC(=O)c1cc(Oc2ccc(NC(=O)c3cc(C(F)(F)F)cc(C(F)(F)F)c3)cc2)ccn1, the IC50 ([1]; Homo sapiens, PLC-PRF-5) is reported as greater than 40 µM.
With SC-1 [listing 1 of 2 here] the inhibition [4] was “inactive”, the inhibition [2] was “Active” and the Activity (PLC-PRF-5 [5]) was “Active”. The inhibition [3] was “Active”, the Activity (PLC-PRF-5 [6]) was “Active” and the inhibition [7] was “Active”.
With CNC(=O)c1cc(Oc2ccc(NS(=O)(=O)c3ccccc3[N+](=O)[O-])cc2)ccn1 the IC50 ([1]; Homo sapiens, PLC-PRF-5) was greater than 40 µM.
Compound O=C(Nc1ccc(Oc2ccnc3ccccc23)cc1)c1cc(C(F)(F)F)ccc1F has an IC50 ([1]; Homo sapiens, PLC-PRF-5) of 21.1 µM.
For CNC(=O)c1cc(Oc2ccc(NS(=O)(=O)c3ccc([N+](=O)[O-])cc3)cc2)ccn1, the IC50 ([1]; Homo sapiens, PLC-PRF-5) was greater than 40 µM.
Compound O=C(Nc1cccc(Oc2ccnc3c([N+](=O)[O-])cccc23)c1)c1cc(C(F)(F)F)cc(C(F)(F)F)c1 has an IC50 ([1]; Homo sapiens, PLC-PRF-5) greater than 40 µM.
In the case of CNC(=O)c1cc(Oc2ccc(NC(=O)Nc3ccc(Cl)c(C(F)(F)F)c3)cc2)ccn1 [SORAFENIB], the IC50 ([1]; Homo sapiens, PLC-PRF-5) is reported as 8.3 µM and the inhibition [8] is reported as 50%.
With CNC(=O)c1cc(Oc2ccc(NS(=O)(=O)c3ccc(C(F)(F)F)cc3Br)cc2)ccn1 the IC50 ([1]; Homo sapiens, PLC-PRF-5) was greater than 40 µM.
Compound O=C(Nc1ccc(Oc2ccnc3c([N+](=O)[O-])cccc23)cc1)c1cc(C(F)(F)F)ccc1F has an IC50 ([1]; Homo sapiens, PLC-PRF-5) greater than 40 µM.
CNC(=O)c1cc(Oc2ccc(NS(=O)(=O)c3ccc(C(C)(C)C)cc3)cc2)ccn1 gave an IC50 ([1]; Homo sapiens, PLC-PRF-5) greater than 40 µM.
With SC-1 [listing 2 of 2 here] the IC50 ([1]; plc-prf-5) was 7.5 µM.
